Laboratory results from ChEMBL document CHEMBL4715736, “Identification of anticancer agents based on the thieno[2,3-b]pyridine and 1H-pyrazole molecular scaffolds” (2016).

Experiments:
Type in all cases: functional
NCI-H522 [1] = experiment: Growth inhibition of human NCI-H522 cells assessed as cell growth at 0.01 uM incubated for 48 hrs by sulforhodamine B assay relative to control; conditions: read-out: Activity
HCT-116 [2] = experiment: Growth inhibition of human HCT-116 cells assessed as cell growth at 0.01 uM incubated for 48 hrs by sulforhodamine B assay relative to control; conditions: read-out: Activity
SF-268 [3] = experiment: Growth inhibition of human SF-268 cells assessed as cell growth at 0.01 uM incubated for 48 hrs by sulforhodamine B assay relative to control; conditions: read-out: Activity
SNB-19 = experiment: Growth inhibition of human SNB-19 cells assessed as cell growth at 0.01 uM incubated for 48 hrs by sulforhodamine B assay relative to control; conditions: read-out: Activity
IGROV-1 = experiment: Growth inhibition of human IGROV-1 cells assessed as cell growth at 0.01 uM incubated for 48 hrs by sulforhodamine B assay relative to control; conditions: read-out: Activity
TK-10 = experiment: Growth inhibition of human TK-10 cells assessed as cell growth at 0.01 uM incubated for 48 hrs by sulforhodamine B assay relative to control; conditions: read-out: Activity
KM12 = experiment: Growth inhibition of human KM12 cells assessed as cell growth at 0.1 uM incubated for 48 hrs by sulforhodamine B assay relative to control; conditions: read-out: Activity
SNB-75 = experiment: Growth inhibition of human SNB-75 cells assessed as cell growth at 0.1 uM incubated for 48 hrs by sulforhodamine B assay relative to control; conditions: read-out: Activity
CAKI-1 [4] = experiment: Growth inhibition of human CAKI-1 cells assessed as cell growth at 0.1 uM incubated for 48 hrs by sulforhodamine B assay relative to control; conditions: read-out: Activity
In short: (§1)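 NCI Developmental Therapeutics Program NCI60 panel. Compounds that were active in the 10 µM one-dose screen went on to dose–response testing. Growth at each concentration is expressed relative to untreated control (100%). GI50 (concentration giving 50% of maximal inhibition of proliferation) and TGI (concentration giving total growth inhibition) were derived from the curves.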

MCF7 [5] = experiment: Growth inhibition of human MCF7 cells assessed as cell growth at 0.1 uM incubated for 48 hrs by sulforhodamine B assay relative to control; conditions: read-out: Activity
MOLT-4 [6] = experiment: Growth inhibition of human MOLT-4 cells assessed as cell growth at 1 uM incubated for 48 hrs by sulforhodamine B assay relative to control; conditions: read-out: Activity
HOP-62 = experiment: Growth inhibition of human HOP-62 cells assessed as cell growth at 1 uM incubated for 48 hrs by sulforhodamine B assay relative to control; conditions: read-out: Activity
NCI-H522 [7] = experiment: Growth inhibition of human NCI-H522 cells assessed as cell growth at 1 uM incubated for 48 hrs by sulforhodamine B assay relative to control; conditions: read-out: Activity
HT-29 [8] = experiment: Growth inhibition of human HT-29 cells assessed as cell growth at 1 uM incubated for 48 hrs by sulforhodamine B assay relative to control; conditions: read-out: Activity
OVCAR-8 [9] = experiment: Growth inhibition of human OVCAR-8 cells assessed as cell growth at 1 uM incubated for 48 hrs by sulforhodamine B assay relative to control; conditions: read-out: Activity
786-0 = experiment: Growth inhibition of human 786-0 cells assessed as cell growth at 1 uM incubated for 48 hrs by sulforhodamine B assay relative to control; conditions: read-out: Activity; in short: as §1
UO-31 = experiment: Growth inhibition of human UO-31 cells assessed as cell growth at 1 uM incubated for 48 hrs by sulforhodamine B assay relative to control; conditions: read-out: Activity
MCF7 [10] = experiment: Growth inhibition of human MCF7 cells assessed as cell growth at 1 uM incubated for 48 hrs by sulforhodamine B assay relative to control; conditions: read-out: Activity
HT-29 [11] = experiment: Growth inhibition of human HT-29 cells assessed as cell growth at 100 uM incubated for 48 hrs by sulforhodamine B assay relative to control; conditions: read-out: Activity
SF-539 = experiment: Growth inhibition of human SF-539 cells assessed as cell growth at 100 uM incubated for 48 hrs by sulforhodamine B assay relative to control; conditions: read-out: Activity
SK-MEL-28 = experiment: Growth inhibition of human SK-MEL-28 cells assessed as cell growth at 100 uM incubated for 48 hrs by sulforhodamine B assay relative to control; conditions: read-out: Activity
Hs-578T = experiment: Growth inhibition of human Hs-578T cells assessed as cell growth at 100 uM incubated for 48 hrs by sulforhodamine B assay relative to control; conditions: read-out: Activity
MOLT-4 [12] = experiment: Growth inhibition of human MOLT-4 cells incubated for 48 hrs by sulforhodamine B assay; conditions: for CC50: read-out: LC50 (the source's name)
In short: (§2)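 NCI60 panel at the NCI Developmental Therapeutics Program. Only compounds active in the 10 µM screen went to dose-response testing. GI50, the concentration giving 50% of maximal inhibition of proliferation, and TGI, the concentration giving total growth inhibition, were derived from the dose-response curves.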

HOP-92 = experiment: Growth inhibition of human HOP-92 cells incubated for 48 hrs by sulforhodamine B assay; in short: as §2
NCI-H522 [13] = experiment: Growth inhibition of human NCI-H522 cells incubated for 48 hrs by sulforhodamine B assay; in short: as §2
HCC 2998 = experiment: Growth inhibition of human HCC 2998 cells incubated for 48 hrs by sulforhodamine B assay; conditions: for CC50: read-out: LC50 (the source's name)
HCT-116 [14] = experiment: Growth inhibition of human HCT-116 cells incubated for 48 hrs by sulforhodamine B assay; in short: as §2
HCT-15 = experiment: Growth inhibition of human HCT-15 cells incubated for 48 hrs by sulforhodamine B assay; in short: as §2
SW-620 = experiment: Growth inhibition of human SW-620 cells incubated for 48 hrs by sulforhodamine B assay
In short: (§3)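 NCI DTP 60-line human tumour panel. Dose-response curves were run only for ligands active in the initial 10 µM screen. GI50 (concentration giving 50% of maximal inhibition of proliferation) and TGI (concentration giving total growth inhibition) were derived from these curves.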

SF-268 [15] = experiment: Growth inhibition of human SF-268 cells incubated for 48 hrs by sulforhodamine B assay; in short: as §3
OVCAR-8 [16] = experiment: Growth inhibition of human OVCAR-8 cells incubated for 48 hrs by sulforhodamine B assay; conditions: for CC50: read-out: LC50 (the source's name); in short: as §3
NCI/ADR-RES = experiment: Growth inhibition of human NCI/ADR-RES cells incubated for 48 hrs by sulforhodamine B assay; conditions: for CC50: read-out: LC50 (the source's name); in short: as §2
CAKI-1 [17] = experiment: Growth inhibition of human CAKI-1 cells incubated for 48 hrs by sulforhodamine B assay; conditions: for CC50: read-out: LC50 (the source's name); in short: as §1
RXF 393 = experiment: Growth inhibition of human RXF 393 cells incubated for 48 hrs by sulforhodamine B assay; conditions: for CC50: read-out: LC50 (the source's name); in short: as §3
NCI-H23 = experiment: Growth inhibition of human NCI-H23 cells assessed as cell growth at 100 uM incubated for 48 hrs by sulforhodamine B assay relative to control; conditions: read-out: Activity

SMILES: Cc1ccc(NC(=O)c2sc3nc4c(cc3c2N)C(=O)CCC4)cc1C
- growth at 0.01 µM (NCI-H522 [1]): 100%
- growth at 0.01 µM (HCT-116 [2]): 99%
- growth at 0.01 µM (SF-268 [3]): 95%
- growth at 0.01 µM (SNB-19): 91%
- growth at 0.01 µM (IGROV-1): 104%
- growth at 0.01 µM (TK-10): 96%
- growth at 0.1 µM (KM12): 96%
- growth at 0.1 µM (SNB-75): 70%
- growth at 0.1 µM (CAKI-1 [4]): 91%
- growth at 0.1 µM (MCF7 [5]): 86%
- growth at 1 µM (MOLT-4 [6]): 82%
- growth at 1 µM (HOP-62): 40%
- growth at 1 µM (NCI-H522 [7]): 1%
- growth at 1 µM (HT-29 [8]): 14%
- growth at 1 µM (OVCAR-8 [9]): 68%
- growth at 1 µM (786-0): 40%
- growth at 1 µM (UO-31): 42%
- growth at 1 µM (MCF7 [10]): 18%
- growth at 100 µM (HT-29 [11]): -23%
- growth at 100 µM (SF-539): 7%
- growth at 100 µM (SK-MEL-28): 25%
- growth at 100 µM (Hs-578T): 17%
- GI50 (MOLT-4 [12]): 6.41 µM
- TGI (MOLT-4 [12]): 76.2 µM
- CC50 (MOLT-4 [12]): > 100 µM
- LC50 (concentration killing 50% of the starting cells) (HOP-92): > 100 µM
- TGI (HOP-92): > 100 µM
- GI50 (NCI-H522 [13]): 0.256 µM
- LC50 (NCI-H522 [13]): > 100 µM
- TGI (NCI-H522 [13]): 20 µM
- GI50 (HCC 2998): 1.4 µM
- TGI (HCC 2998): > 100 µM
- CC50 (HCC 2998): > 100 µM
- GI50 (HCT-116 [14]): 0.527 µM
- LC50 (concentration killing 50% of cells) (HCT-116 [14]): > 100 µM
- TGI (HCT-116 [14]): > 100 µM
- GI50 (HCT-15): 0.486 µM
- LC50 (HCT-15): > 100 µM
- TGI (HCT-15): > 100 µM
- GI50 (SW-620): 0.4 µM
- LC50 (concentration killing 50% of cells) (SW-620): > 100 µM
- TGI (SW-620): > 100 µM
- GI50 (SF-268 [15]): 3.07 µM
- LC50 (concentration killing 50% of cells) (SF-268 [15]): > 100 µM
- TGI (SF-268 [15]): > 100 µM
- GI50 (OVCAR-8 [16]): 3.06 µM
- TGI (OVCAR-8 [16]): > 100 µM
- CC50 (OVCAR-8 [16]): > 100 µM
- GI50 (NCI/ADR-RES): 0.658 µM
- TGI (NCI/ADR-RES): > 100 µM
- CC50 (NCI/ADR-RES): > 100 µM
- TGI (CAKI-1 [17]): > 100 µM
- CC50 (CAKI-1 [17]): > 100 µM
- GI50 (RXF 393): 0.222 µM
- CC50 (RXF 393): > 100 µM

SMILES: CCc1cccc(C)c1NC(=O)c1sc2nc3c(cc2c1N)C(=O)CCC3
- growth at 0.01 µM (HCT-116 [2]): 92%
- growth at 0.01 µM (SF-268 [3]): 97%
- growth at 0.01 µM (SNB-19): 96%
- growth at 0.01 µM (IGROV-1): 101%
- growth at 0.1 µM (KM12): 92%
- growth at 0.1 µM (SNB-75): 75%
- growth at 0.1 µM (CAKI-1 [4]): 91%
- growth at 0.1 µM (MCF7 [5]): 90%
- growth at 1 µM (MOLT-4 [6]): 67%
- growth at 1 µM (HOP-62): 52%
- growth at 1 µM (OVCAR-8 [9]): 62%
- growth at 1 µM (786-0): 36%
- growth at 1 µM (UO-31): 37%
- growth at 1 µM (MCF7 [10]): 18%
- growth at 100 µM (NCI-H23): 14%
- growth at 100 µM (SF-539): 2%
- growth at 100 µM (SK-MEL-28): 11%
- growth at 100 µM (Hs-578T): 17%
- GI50 (MOLT-4 [12]): 2.42 µM
- TGI (MOLT-4 [12]): ≥ 100 µM
- CC50 (MOLT-4 [12]): > 100 µM
- GI50 (HOP-92): 0.446 µM
- LC50 (concentration killing 50% of the starting cells) (HOP-92): > 100 µM
- TGI (HOP-92): 70 µM
- GI50 (HCC 2998): 1.33 µM
- TGI (HCC 2998): > 100 µM
- CC50 (HCC 2998): > 100 µM
- GI50 (HCT-116 [14]): 0.471 µM
- LC50 (concentration killing 50% of cells) (HCT-116 [14]): > 100 µM
- TGI (HCT-116 [14]): > 100 µM
- GI50 (HCT-15): 0.471 µM
- LC50 (HCT-15): > 100 µM
- TGI (HCT-15): > 100 µM
- GI50 (SW-620): 0.359 µM
- LC50 (concentration killing 50% of cells) (SW-620): > 100 µM
- TGI (SW-620): > 100 µM
- GI50 (SF-268 [15]): 3.04 µM
- LC50 (concentration killing 50% of cells) (SF-268 [15]): > 100 µM
- TGI (SF-268 [15]): > 100 µM
- GI50 (OVCAR-8 [16]): 2.13 µM
- TGI (OVCAR-8 [16]): ≥ 100 µM
- CC50 (OVCAR-8 [16]): > 100 µM
- GI50 (NCI/ADR-RES): 0.558 µM
- CC50 (NCI/ADR-RES): > 100 µM
- GI50 (CAKI-1 [17]): 0.511 µM
- TGI (CAKI-1 [17]): > 100 µM
- CC50 (CAKI-1 [17]): > 100 µM
- GI50 (RXF 393): 0.202 µM
- CC50 (RXF 393): > 100 µM
